{"source": "ChEMBL document CHEMBL1126260", "about": "“Thromboxane receptor antagonism combined with thromboxane synthase inhibition. 2. Synthesis and biological activity of 8-(benzenesulfonamido)-7-(3-pyridinyl)octaonic acid and related compounds” (J Med Chem, 1992)", "key": {"[1]": {"species_on_record": "Homo sapiens", "assay": "Inhibitory activity against U-46,619-induced aggregation of washed human platelets.", "type": "functional", "method_in_brief": "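Aspirin-treated, washed human platelets stimulated with U 46619 (stable PGH₂/TxA₂ mimic); aggregation inhibition measured; IC50.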"}, "[2]": {"target": "T1, Thromboxane-A synthase (Homo sapiens, UniProt P24557)", "T1 sequence (P24557 whole entry)": "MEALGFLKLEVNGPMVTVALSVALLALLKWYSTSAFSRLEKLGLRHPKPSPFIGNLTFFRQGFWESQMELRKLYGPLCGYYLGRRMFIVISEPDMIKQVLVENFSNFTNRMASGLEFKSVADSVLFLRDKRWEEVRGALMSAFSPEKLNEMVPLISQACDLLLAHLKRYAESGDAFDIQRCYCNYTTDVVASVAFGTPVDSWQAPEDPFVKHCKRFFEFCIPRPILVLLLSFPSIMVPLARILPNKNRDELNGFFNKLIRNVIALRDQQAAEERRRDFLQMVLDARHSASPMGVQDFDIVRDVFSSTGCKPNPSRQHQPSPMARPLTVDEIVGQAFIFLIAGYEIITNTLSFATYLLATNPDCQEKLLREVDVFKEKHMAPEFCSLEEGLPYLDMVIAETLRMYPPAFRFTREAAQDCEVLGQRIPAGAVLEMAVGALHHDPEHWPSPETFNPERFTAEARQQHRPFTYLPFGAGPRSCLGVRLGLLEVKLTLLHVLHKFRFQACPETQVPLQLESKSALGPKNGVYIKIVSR", "assay": "Inhibitory activity against human Thromboxane A2 synthase", "method_in_brief": "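Human platelet microsomal preparation incubated with (14C)arachidonic acid; thromboxane synthase inhibition read as reduced TxB₂ formation; IC50.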"}, "[3]": {"species_on_record": "Oryctolagus cuniculus", "assay": "Antagonist activity against contraction of rabbit aortic strips; (agonist activity was observed at 10e-5-10e-7M)", "type": "functional, Aorta", "method_in_brief": "(§1)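 Thoracic aorta segments (~3 cm) from anesthetized male New Zealand rabbits (1.4–2.4 kg), cleaned of fat; 2.0 g preload, 1 h equilibration. Contraction evoked by U 46619 (3 × 10⁻⁹ M) to plateau (20 min), then washed back to baseline. IC50 from a single determination.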"}, "[4]": {"species_on_record": "Homo sapiens", "assay": "Antagonist activity against U-46,619-induced aggregation of platelet rich plasma (PRP)", "type": "functional", "method_in_brief": "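Human platelet-rich plasma stimulated with U 46619; aggregation inhibition measured; IC50.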"}, "[5]": {"assay": "Ratio of platelet rich plasma to that of washed platelets"}, "[6]": {"species_on_record": "Oryctolagus cuniculus", "assay": "Antagonist activity against contraction of rabbit aortic strips", "type": "functional", "details": "Aorta", "method_in_brief": "as §1"}}}
{"smiles": "Cc1ccc(S(=O)(=O)NCC(CCCCCC(=O)O)c2cccnc2)cc1", "note": "(stereo not drawn)", "values": [{"measurement": "IC50", "setting": "[1]", "result": 200, "unit": "nM"}, {"measurement": "IC50", "setting": "[2]", "result": 50, "unit": "nM"}]}
{"smiles": "Cl.O=C(O)CCCCCCC(CNS(=O)(=O)c1ccc(Cl)cc1)c1cccnc1", "note": "(stereo not drawn)", "values": [{"measurement": "IC50", "setting": "[3]", "result": "Agonist"}, {"measurement": "IC50", "setting": "[1]", "result": 10, "unit": "nM"}, {"measurement": "IC50", "setting": "[4]", "result": 200, "unit": "nM"}, {"measurement": "Ratio", "setting": "[5]", "result": 20}, {"measurement": "IC50", "setting": "[2]", "result": 240, "unit": "nM"}]}
{"smiles": "NC(=O)CCCCCC(CNS(=O)(=O)c1ccccc1)c1cccnc1", "note": "(stereo not drawn)", "values": [{"measurement": "IC50", "setting": "[1]", "result": "> 10000", "unit": "nM"}, {"measurement": "IC50", "setting": "[2]", "result": "> 10000", "unit": "nM"}]}
{"smiles": "O=C(O)CCCCCC(CNS(=O)(=O)c1ccccc1)c1cccnc1", "note": "(stereo in doubt; 25)", "values": [{"measurement": "IC50", "setting": "[1]", "result": 250, "unit": "nM"}, {"measurement": "IC50", "setting": "[2]", "result": "> 10000", "unit": "nM"}]}
{"smiles": "O=C(O)COc1ccc(CCNS(=O)(=O)c2ccccc2)cc1", "note": "[SULOTROBAN]", "values": [{"measurement": "IC50", "setting": "[1]", "result": 1500, "unit": "nM"}, {"measurement": "IC50", "setting": "[4]", "result": 4000, "unit": "nM"}, {"measurement": "Ratio", "setting": "[5]", "result": 2.6}]}
{"smiles": "Cc1ccccc1S(=O)(=O)NCC(CCCCCC(=O)O)c1cccnc1", "note": "(stereo not drawn)", "values": [{"measurement": "IC50", "setting": "[1]", "result": 380, "unit": "nM"}, {"measurement": "IC50", "setting": "[2]", "result": 200, "unit": "nM"}]}
{"smiles": "O=C(O)CCCCCC(CNS(=O)(=O)c1ccc([N+](=O)[O-])cc1)c1cccnc1", "note": "(stereo not drawn)", "values": [{"measurement": "IC50", "setting": "[1]", "result": 70, "unit": "nM"}, {"measurement": "IC50", "setting": "[2]", "result": 120, "unit": "nM"}]}
{"smiles": "Cl.O=C(O)CCCCCC(CNS(=O)(=O)c1ccc(Cl)cc1)c1cccnc1", "note": "(stereo not drawn)", "values": [{"measurement": "IC50", "setting": "[3]", "result": "Agonist"}, {"measurement": "IC50", "setting": "[4]", "result": 600, "unit": "nM"}, {"measurement": "Ratio", "setting": "[5]", "result": 30}]}
{"smiles": "CN(CC(CCCCCC(=O)O)c1cccnc1)S(=O)(=O)c1ccc(Cl)cc1", "note": "(stereo not drawn)", "values": [{"measurement": "IC50", "setting": "[1]", "result": "> 10000", "unit": "nM"}, {"measurement": "IC50", "setting": "[2]", "result": "> 10000", "unit": "nM"}]}
{"smiles": "COc1ccc(S(=O)(=O)NCC(CCCCCC(=O)O)c2cccnc2)cc1", "note": "(stereo not drawn)", "values": [{"measurement": "IC50", "setting": "[1]", "result": 300, "unit": "nM"}, {"measurement": "IC50", "setting": "[2]", "result": 940, "unit": "nM"}]}
{"smiles": "Cl.O=C(O)CCCCCC(CNS(=O)(=O)c1ccccc1)c1cccnc1", "note": "(stereo in doubt; 6)", "values": [{"measurement": "IC50", "setting": "[6]", "result": 400, "unit": "nM"}, {"measurement": "IC50", "setting": "[1]", "result": 250, "unit": "nM"}, {"measurement": "IC50", "setting": "[4]", "result": 2100, "unit": "nM"}, {"measurement": "Ratio", "setting": "[5]", "result": 8.2}, {"measurement": "IC50", "setting": "[2]", "result": 210, "unit": "nM"}]}
{"smiles": "O=C(O)CCCCCC(CNS(=O)(=O)c1ccc(C(=O)O)cc1)c1cccnc1", "note": "(stereo not drawn)", "values": [{"measurement": "IC50", "setting": "[1]", "result": "> 10000", "unit": "nM"}, {"measurement": "IC50", "setting": "[2]", "result": "> 10000", "unit": "nM"}]}
{"smiles": "O=C(O)CCCCC(CNS(=O)(=O)c1ccc(Cl)cc1)c1cccnc1", "note": "(stereo not drawn)", "values": [{"measurement": "IC50", "setting": "[1]", "result": 80, "unit": "nM"}, {"measurement": "IC50", "setting": "[2]", "result": 77, "unit": "nM"}]}
{"smiles": "Cl.O=C(O)CCCCCC(CNS(=O)(=O)c1ccc(Cl)c(Cl)c1)c1cccnc1", "note": "(stereo not drawn)", "values": [{"measurement": "IC50", "setting": "[6]", "result": 1000, "unit": "nM"}, {"measurement": "IC50", "setting": "[1]", "result": 80, "unit": "nM"}, {"measurement": "IC50", "setting": "[4]", "result": 2500, "unit": "nM"}, {"measurement": "Ratio", "setting": "[5]", "result": 32}, {"measurement": "IC50", "setting": "[2]", "result": 40, "unit": "nM"}]}
{"smiles": "O=C(O)CCCC(CNS(=O)(=O)c1ccc(Cl)cc1)c1cccnc1", "note": "(stereo not drawn)", "values": [{"measurement": "IC50", "setting": "[1]", "result": "> 10000", "unit": "nM"}, {"measurement": "IC50", "setting": "[2]", "result": 2000, "unit": "nM"}]}
{"smiles": "COC(=O)CCCCCC(CNS(=O)(=O)c1ccccc1)c1cccnc1", "note": "(stereo not drawn)", "values": [{"measurement": "IC50", "setting": "[1]", "result": "> 10000", "unit": "nM"}, {"measurement": "IC50", "setting": "[2]", "result": "> 10000", "unit": "nM"}]}
